Here are results for 51 compounds from ChEMBL document CHEMBL1152917, “Benzothiophene piperazine and piperidine urea inhibitors of fatty acid amide hydrolase (FAAH)” (2009).

In experiment [1] the target is T1, Fatty-acid amide hydrolase 1 (Homo sapiens) (UniProt O00519).
T1 sequence (whole entry): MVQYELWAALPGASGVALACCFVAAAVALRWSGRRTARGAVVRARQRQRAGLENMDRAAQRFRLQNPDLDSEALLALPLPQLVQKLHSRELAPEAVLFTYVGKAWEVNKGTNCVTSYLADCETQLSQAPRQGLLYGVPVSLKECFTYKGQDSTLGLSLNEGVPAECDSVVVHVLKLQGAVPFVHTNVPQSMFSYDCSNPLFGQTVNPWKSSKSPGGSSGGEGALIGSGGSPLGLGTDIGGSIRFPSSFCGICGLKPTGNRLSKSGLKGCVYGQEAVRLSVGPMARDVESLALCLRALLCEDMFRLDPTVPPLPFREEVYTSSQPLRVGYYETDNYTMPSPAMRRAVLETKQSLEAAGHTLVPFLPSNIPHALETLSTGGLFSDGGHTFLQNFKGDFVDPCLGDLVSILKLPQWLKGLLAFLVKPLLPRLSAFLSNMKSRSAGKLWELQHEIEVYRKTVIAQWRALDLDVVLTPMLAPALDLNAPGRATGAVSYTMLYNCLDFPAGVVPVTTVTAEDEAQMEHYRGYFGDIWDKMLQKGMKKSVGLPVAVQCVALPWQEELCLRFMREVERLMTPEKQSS
Kind of experiment: Ratio of Kinact to Ki for histidine6-tagged human FAAH. The method, boiled down:
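Human FAAH construct: aa 32–579, N-terminal transmembrane-deleted, N-terminal His6 tag, expressed in E. coli and purified to >95% by SDS–PAGE. Potency measured as kinact/Ki in a GDH-coupled FAAH assay in 384-well format. kobs was plotted against [I]; kinact/Ki came from the slope kinact/[Ki(1+[S]/Km)].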

The target in experiment [2] is T2, Fatty-acid amide hydrolase 1 (Rattus norvegicus) (UniProt P97612).
T2 sequence (whole entry): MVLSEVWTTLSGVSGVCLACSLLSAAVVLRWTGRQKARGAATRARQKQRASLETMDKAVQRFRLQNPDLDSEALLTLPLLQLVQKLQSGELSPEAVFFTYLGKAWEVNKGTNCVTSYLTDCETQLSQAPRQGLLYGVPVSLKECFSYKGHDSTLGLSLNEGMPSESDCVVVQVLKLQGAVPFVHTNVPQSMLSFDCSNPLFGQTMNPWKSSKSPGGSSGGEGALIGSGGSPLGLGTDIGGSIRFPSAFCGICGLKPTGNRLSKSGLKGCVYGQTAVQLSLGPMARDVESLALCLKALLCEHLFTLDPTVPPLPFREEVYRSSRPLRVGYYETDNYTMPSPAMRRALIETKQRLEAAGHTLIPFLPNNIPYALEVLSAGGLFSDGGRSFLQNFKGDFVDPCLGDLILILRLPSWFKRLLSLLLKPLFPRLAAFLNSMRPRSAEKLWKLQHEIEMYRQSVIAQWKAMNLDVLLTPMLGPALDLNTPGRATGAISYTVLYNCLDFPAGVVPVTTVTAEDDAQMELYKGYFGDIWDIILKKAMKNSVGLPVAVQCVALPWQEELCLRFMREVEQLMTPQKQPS
The experiment can be described thus: Ratio of Kinact to Ki for histidine6-tagged rat FAAH. The method, boiled down:
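Rat FAAH construct: aa 30–579, N-terminal transmembrane-deleted, N-terminal His6 tag, E. coli-expressed and purified to >95% purity. Activity read by a GDH-coupled enzyme assay in 384-well plates. Second-order kinact/Ki was derived from the linear slope of kobs versus [I], correcting with (1+[S]/Km).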

Regarding `Cc1noc(NC(=O)N2CCN(Cc3sc4ccccc4c3C)CC2)c1C`, the Ratio is 1560 M⁻¹ s⁻¹ in experiment [1] and 1430 M⁻¹ s⁻¹ in experiment [2].
Taken in the same sequence, the figures for `Cc1ccc(NC(=O)N2CCN(Cc3sc4ccccc4c3Cl)CC2)cn1` were 900 M⁻¹ s⁻¹ and 133 M⁻¹ s⁻¹.
The corresponding values for `Cc1c(CN2CCN(C(=O)Nc3ccc(-c4ccccc4)nc3)CC2)sc2ccccc12` are less than 10 M⁻¹ s⁻¹ and 1220 M⁻¹ s⁻¹.
The corresponding values for `COc1ccc2c(C)c(CN3CCN(C(=O)Nc4cccnc4)CC3)sc2c1` are 73 M⁻¹ s⁻¹ and 113 M⁻¹ s⁻¹.
Take `Cc1c(CN2CCN(C(=O)Nc3ccc(Br)nc3)CC2)sc2ccccc12`: the Ratio was found to be 70 M⁻¹ s⁻¹ in experiment [1] and 157 M⁻¹ s⁻¹ in experiment [2].
Taken in the same sequence, the figures for `Cc1c(CN2CCN(C(=O)NCCO)CC2)sc2ccccc12` were 42 M⁻¹ s⁻¹ and less than 10 M⁻¹ s⁻¹.
As to `C=C(c1sc2ccccc2c1C)C1CCN(C(=O)Nc2cccnc2)CC1`, the Ratio worked out at 5440 M⁻¹ s⁻¹ in experiment [1] and 991 M⁻¹ s⁻¹ in experiment [2].
The corresponding values for `Cc1c(CN2CCN(C(=O)Nc3cccnc3)CC2)sc2ccc(C(F)(F)F)cc12` are 1390 M⁻¹ s⁻¹ and 219 M⁻¹ s⁻¹.
The corresponding values for `COc1ccc2sc(CN3CCN(C(=O)Nc4cccnc4)CC3)c(C)c2c1` are 1380 M⁻¹ s⁻¹ and 500 M⁻¹ s⁻¹.
In the case of `Cc1c(CN2CCN(C(=O)NC(C)(C)C)CC2)sc2ccccc12`, the Ratio in experiment [1] and in experiment [2] was less than 10 M⁻¹ s⁻¹ each time.
On to `CCc1c(CN2CCN(C(=O)Nc3cccnc3)CC2)sc2ccccc12`, for which the results for the Ratio in experiment [1] and in experiment [2] were 1400 M⁻¹ s⁻¹ and 774 M⁻¹ s⁻¹, respectively.
The corresponding values for `Cc1c(CN2CCN(C(=O)Nc3ccc(Oc4cccnc4)nc3)CC2)sc2ccccc12` are less than 10 M⁻¹ s⁻¹ and less than 10 M⁻¹ s⁻¹.
The corresponding values for `Cc1c(C(C)C2CCN(C(=O)Nc3cccnc3)CC2)sc2ccccc12` (stereo in doubt; 17-E2) are 617 M⁻¹ s⁻¹ and 110 M⁻¹ s⁻¹.
Taken in the same sequence, the figures for `CC(=O)Nc1ccc(NC(=O)N2CCN(Cc3sc4ccccc4c3C)CC2)cn1` were less than 10 M⁻¹ s⁻¹ and less than 10 M⁻¹ s⁻¹.
Turning to `Cc1c(CN2CCN(C(=O)Nc3ccccn3)CC2)sc2ccccc12`, the Ratio in experiment [1] is 1000 M⁻¹ s⁻¹; in experiment [2], 635 M⁻¹ s⁻¹.
Taken in the same sequence, the figures for `Cc1c(CN2CCN(C(=O)Nc3cccnc3)CC2)sc2ccc(Cl)cc12` were 2820 M⁻¹ s⁻¹ and 1130 M⁻¹ s⁻¹.
The corresponding values for `Cc1c(CN2CCN(C(=O)Nc3cccnc3)CC2)sc2cccc(F)c12` are 3320 M⁻¹ s⁻¹ and 1200 M⁻¹ s⁻¹.
Taken in the same sequence, the figures for `Cc1ccc2sc(CN3CCN(C(=O)Nc4cccnc4)CC3)c(C)c2c1` were 2640 M⁻¹ s⁻¹ and 557 M⁻¹ s⁻¹.
`Cc1c(CN2CCN(C(=O)Nc3cccnc3)CC2)sc2ccccc12`: the Ratio in experiment [1] amounted to 2400 M⁻¹ s⁻¹; in experiment [2], 1080 M⁻¹ s⁻¹.
Turning to `CNC(=O)CNC(=O)N1CCN(Cc2sc3ccccc3c2C)CC1`, the Ratio in experiment [1] and in experiment [2] was less than 10 M⁻¹ s⁻¹ each time.
With `CCc1c(CN2CCN(C(=O)Nc3cccnc3)CC2)sc2ccc(F)cc12`, the Ratio in experiment [1] was 1810 M⁻¹ s⁻¹; in experiment [2], 617 M⁻¹ s⁻¹.
The corresponding values for `Cc1c(CN2CCN(C(=O)Nc3ccc(N(C)C)nc3)CC2)sc2ccccc12` are 2400 M⁻¹ s⁻¹ and 1080 M⁻¹ s⁻¹.
Taken in the same sequence, the figures for `Cc1ccc(NC(=O)N2CCN(Cc3sc4cccc(F)c4c3C)CC2)cn1` were 1980 M⁻¹ s⁻¹ and 758 M⁻¹ s⁻¹.
Taken in the same sequence, the figures for `Cc1ccc2sc(CN3CCN(C(=O)Nc4ccc(C)nc4)CC3)c(C)c2c1` were 1170 M⁻¹ s⁻¹ and 183 M⁻¹ s⁻¹.
Take `Cc1c(CN2CCN(C(=O)Nc3ccccc3)CC2)sc2ccccc12`: the Ratio in experiment [1] turned out to be 1920 M⁻¹ s⁻¹; in experiment [2], 762 M⁻¹ s⁻¹.
Taken in the same sequence, the figures for `Cc1c(CN2CCN(C(=O)NC(C)C)CC2)sc2ccccc12` were 70 M⁻¹ s⁻¹ and less than 10 M⁻¹ s⁻¹.
Taken in the same sequence, the figures for `Cc1c(CN2CCN(C(=O)NCc3ccccc3)CC2)sc2ccccc12` were less than 10 M⁻¹ s⁻¹ and less than 10 M⁻¹ s⁻¹.
Taken in the same sequence, the figures for `Cc1c(CN2CCN(C(=O)Nc3ccc(Cl)nc3)CC2)sc2ccccc12` were less than 10 M⁻¹ s⁻¹ and 242 M⁻¹ s⁻¹.
On to `Cc1c(CN2CCN(C(=O)Nc3cccnn3)CC2)sc2ccccc12`, for which the Ratio worked out at 924 M⁻¹ s⁻¹ in experiment [1] and 191 M⁻¹ s⁻¹ in experiment [2].
`O=C(Nc1cccnc1)N1CCN(Cc2cc3ccccc3s2)CC1`: the Ratio in experiment [1] was 695 M⁻¹ s⁻¹; in experiment [2], 174 M⁻¹ s⁻¹.
Taken in the same sequence, the figures for `CCc1c(CC2CCN(C(=O)Nc3cccnc3)CC2)sc2ccc(F)cc12` were 2290 M⁻¹ s⁻¹ and 1140 M⁻¹ s⁻¹.
Taken in the same sequence, the figures for `Cc1c(C(O)C2CCN(C(=O)Nc3cccnc3)CC2)sc2ccccc12` (racemic) were 200 M⁻¹ s⁻¹ and 79 M⁻¹ s⁻¹.
The corresponding values for `CCc1c(CC2CCN(C(=O)Nc3cccnc3)CC2)sc2ccccc12` are 1670 M⁻¹ s⁻¹ and 1010 M⁻¹ s⁻¹.
With `Cc1ccc2sc(CC3CCN(C(=O)Nc4cccnc4)CC3)c(C)c2c1`, the Ratio turned out to be 3020 M⁻¹ s⁻¹ in experiment [1] and 482 M⁻¹ s⁻¹ in experiment [2].
In the case of `Cc1c(C(C)C2CCN(C(=O)Nc3cccnc3)CC2)sc2ccccc12` (racemic), the Ratio in experiment [1] stood at 114 M⁻¹ s⁻¹; in experiment [2], 48 M⁻¹ s⁻¹.
Taken in the same sequence, the figures for `Cc1c(C(=O)C2CCN(C(=O)Nc3cccnc3)CC2)sc2ccccc12` were 3600 M⁻¹ s⁻¹ and 1230 M⁻¹ s⁻¹.
The corresponding values for `CCCCNC(=O)N1CCN(Cc2sc3ccccc3c2C)CC1` are 44 M⁻¹ s⁻¹ and 13 M⁻¹ s⁻¹.
Taken in the same sequence, the figures for `Cc1c(CN2CCN(C(=O)Nc3ccc(N)nc3)CC2)sc2ccccc12` were 1920 M⁻¹ s⁻¹ and 762 M⁻¹ s⁻¹.
Consider `CCN(CC)c1ccc(NC(=O)N2CCN(Cc3sc4ccccc4c3C)CC2)cn1`, for which the Ratio in experiment [1] was 1560 M⁻¹ s⁻¹; in experiment [2], 1430 M⁻¹ s⁻¹.
The corresponding values for `Cc1c(CN2CCN(C(=O)Nc3cccnc3)CC2)sc2ccc(F)cc12` are 3130 M⁻¹ s⁻¹ and 779 M⁻¹ s⁻¹.
The corresponding values for `Cc1cnc(NC(=O)N2CCN(Cc3sc4ccccc4c3C)CC2)s1` are less than 10 M⁻¹ s⁻¹ and less than 10 M⁻¹ s⁻¹.
The corresponding values for `CCNc1ccc(NC(=O)N2CCN(Cc3sc4ccccc4c3C)CC2)cn1` are 924 M⁻¹ s⁻¹ and 191 M⁻¹ s⁻¹.
As for `CCOc1ccc2c(C)c(CN3CCN(C(=O)Nc4cccnc4)CC3)sc2c1`, the figures for the Ratio in experiment [1] and in experiment [2] were 14 M⁻¹ s⁻¹ and less than 10 M⁻¹ s⁻¹, respectively.
Taken in the same sequence, the figures for `Cc1c(CC2CCN(C(=O)Nc3cccnc3)CC2)sc2cccc(F)c12` were 4150 M⁻¹ s⁻¹ and 1550 M⁻¹ s⁻¹.
The corresponding values for `Cc1c(CC2CCN(C(=O)Nc3cccnc3)CC2)sc2ccccc12` are 5130 M⁻¹ s⁻¹ and 2610 M⁻¹ s⁻¹.
The corresponding values for `Cc1c(CN2CCN(C(=O)NC3CCCCC3)CC2)sc2ccccc12` are less than 10 M⁻¹ s⁻¹ and less than 10 M⁻¹ s⁻¹.
With `Cc1c(CN2CCN(C(=O)Nc3ccc(C(F)(F)F)nc3)CC2)sc2ccccc12`, the values for the Ratio in experiment [1] and in experiment [2] were 42 M⁻¹ s⁻¹ and less than 10 M⁻¹ s⁻¹, respectively.
The corresponding values for `Cc1c(C(C)C2CCN(C(=O)Nc3cccnc3)CC2)sc2ccccc12` (stereo in doubt; 17-E1) are 34 M⁻¹ s⁻¹ and less than 10 M⁻¹ s⁻¹.
The corresponding values for `CNc1ccc(NC(=O)N2CCN(Cc3sc4ccccc4c3C)CC2)cn1` are 1000 M⁻¹ s⁻¹ and 635 M⁻¹ s⁻¹.
The corresponding values for `Cc1ccc(NC(=O)N2CCN(Cc3sc4ccc(F)cc4c3C)CC2)cn1` are 1870 M⁻¹ s⁻¹ and 260 M⁻¹ s⁻¹.
`Cc1ccc2c(Cl)c(CN3CCN(C(=O)Nc4ccc(C)nc4)CC3)sc2c1`: the results for the Ratio in experiment [1] and in experiment [2] were 73 M⁻¹ s⁻¹ and 14 M⁻¹ s⁻¹, respectively.
